Rows were chosen to be rich in hits. Some 3.7% of all compounds tested hit in one or more screens of this group.
Kir21 block – Kir2.1 (mouse) channel inhibition; P35561; HEK293-Kir2.1, FluxOR thallium flux fluorescence; stronger effect = lower value; B-score at 10 µM; 310,000 tested, 0.85% active; AID 1672;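 active means fluorescence ratio B-score at or below minus 3 SD of library scores, with starting-brightness B-score within 2 SD, cut at about -4.2 in these data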;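 further: channel flux triggered by added potassium and thallium sulfate stimulus; B-score of peak minus minimum fluorescence over baseline after thallium stimulus; more negative B-score means stronger Kir2.1 block with less thallium influx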
KCNQ1 act – potentiators or activators of human KCNQ1 potassium channel | B-score at 10 µM | CHO-K1 KCNQ1, thallium flux FluxOR fluorescence; stronger effect = higher value | P51787 | 310,000 tested, 0.35% active;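 active means fluorescence ratio B-score, a plate-corrected score, at least three library SD, with initial intensity B-score within 5 SD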
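Medium – assay buffer, equal DMSO in all wells · Material – CHO-K1 cell line with stable KCNQ1 potassium channel expression · Signal – kinetic FluxOR thallium fluorescence, 10-s 1-Hz baseline, 110-s post-stimulus read · Compound – single concentration per compound, DMSO matched to controls · Schedule – 37 °C overnight plating, 90-min dark dye load, 20-min compound pretreatment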
KCNQ1 block – human KCNQ1 channel inhibition | P51787 | CHO-K1 KCNQ1, FluxOR thallium flux fluorescence; stronger effect = higher value | B-score at 10 µM | 310,000 tested, 1.3% active | AID 2642;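 active means compounds whose thallium flux B-score, printed positive for inhibition, exceeds three library SD while starting fluorescence stays within three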;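 further: channel opened by potassium depolarization with thallium stimulus after 20 min compound exposure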
KCNK9 block – human KCNK9 channel inhibition; AID 488922; Q9NPC2; HEK293 KCNK9, FluxOR thallium flux fluorescence; stronger effect = lower value; B-score at 10 µM; 310,000 tested, 1.2% active;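 active means ratio B-score over 3 SD below the library mean, with starting fluorescence within 5 SD of its mean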;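 further: negative B-score means less thallium flux so channel inhibition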
hERG protect – hERG (human) protection from proarrhythmic block; CHO-hERG, FluxOR thallium flux, dofetilide IC70 present; activation (rescue from dofetilide block), less the hit threshold, % at 10 µM; 310,000 tested, 0.51% active; AID 1511;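 active means activation above the mean of controls blocked by dofetilide plus 5 SD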;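 further: thallium influx through hERG after potassium depolarization seen as dye fluorescence rise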
KCNK3 block – human KCNK3 channel inhibition, primary screen | O14649 | CHO-KCNK3 thallium flux, FluxOR fluorescence; stronger effect = lower value | B-score at 10 µM | 340,000 tested, 0.84% active;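 active means B-score under library mean minus 4 SD, starting fluorescence ratio at most library mean plus 5 SD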;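 further: more negative B-score means stronger inhibition of thallium flux through KCNK3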
An asterisk follows results filed as active; i = inactive; nt = no result shown.

SMILES	Kir21 block	KCNQ1 act	KCNQ1 block	KCNK9 block	hERG protect	KCNK3 block
COc1ccc(-c2oc3ccccc3c(=O)c2OC(C)=O)cc1	-0.05	41*	i	i	4	i
COc1cc(Cl)ccc1OCc1cc(C(=O)N(C)CC2CCCCO2)no1 (centres undefined)	-4.5*	i	i	i	-8	i
O=C(Nc1cccc(S(=O)(=O)N2CCOCC2)c1)c1cc(S(=O)(=O)N2CCOCC2)c(Cl)cc1Cl	nt	nt	nt	nt	nt	i
CCCC(=O)NC(Nc1ccccc1F)C(Cl)(Cl)Cl (centres undefined)	-8.1*	i	i	i	-10	nt
CCOC(=O)N/N=C(\CCC(=O)O)c1cccs1	1.8	i	i	i	-14	i
Cc1ccc(NC(=O)CN(CCc2ccccc2)S(C)(=O)=O)cc1	-0.08	i	i	i	-5	i
N#CC1(CCCN2CCCCC2)c2ccccc2CCc2ccccc21	-5.6*	i	i	i	-11	i
Cc1ccccc1C(=O)c1cccn1CC(=O)NCCCN1CCCCC1	0.2	i	i	i	-4	i
CN(C)S(=O)(=O)c1cccc(NC(=S)N/N=C/c2ccc(O)c(O)c2O)c1	-5.4*	i	i	i	-17	i
CCc1ccc(NC(=O)C(C)OC(=O)Cc2cc(OC)c(OC)c(OC)c2)cc1 (centres undefined)	nt	nt	nt	nt	nt	-11*
Cc1cc(=O)oc2cc(OCC(=O)OCC(=O)N(C)C3CCS(=O)(=O)C3)ccc12 (centres undefined)	0.37	i	i	i	-7	i
COCCNCC1C(Oc2ccc(Cl)cc2)C(=O)N1c1ccccc1C (centres undefined)	0.53	i	i	i	-6	i
O=C1/C(=C/c2ccc([N+](=O)[O-])cc2)Oc2cc(O)ccc21	0.28	i	6*	i	-7	i
COc1ccc(CNCCC(c2ccc(F)cc2)c2ccc(OC(C)C)cc2)cc1OC (centres undefined)	-9*	i	i	i	-17	i
N/C(CSc1nc(-c2ccccc2)c(-c2ccccc2)o1)=N\O	0.03	i	8*	-7.2*	-12	i
O=S(=O)(NCCc1cccs1)c1ccc(Br)cc1	-5.3*	i	i	i	-13	i
O=C(CCc1ccc(O)c(O)c1)N/N=C/c1ccc2c(c1)OCO2	0.46	i	6*	i	-16	i
COc1cccc(N2CCN(c3ccc4nnc(CCC(=O)Nc5ccc(OC)c(OC)c5)n4n3)CC2)c1	0.59	i	i	i	-15	i
COc1ccc(Cl)cc1NC(=O)COC(=O)Cc1cc(OC)c(OC)c(OC)c1	nt	nt	nt	nt	nt	i
COc1ccc(OC)c(N=c2ssnc2Cl)c1	-1.9	i	i	i	-14	i
Cc1ccc(O)c(CNc2ccccn2)c1	0.08	i	i	i	-2	i
CC(C)(C)c1ccc(OCC(O)CN2CCc3ccccc3C2)cc1 (centres undefined)	-0.28	i	i	i	-18	i
Cc1nnc(C)c2c(C)n(-c3ccccc3)c(C)c12	1.1	i	i	i	-12	i
CC(NC(=O)NC1CCCCC1)c1ccccc1 (centres undefined)	0.55	i	i	i	7.3*	i
O=S(=O)(c1cccc(-c2nnc(SCc3ccc(Cl)cc3)o2)c1)N1CCCCC1	0.34	i	i	-7.2*	-6	i
COc1ccc(NC(=O)C2C3C=CC(C3)C2C(=O)O)cc1 (centres undefined)	0.62	i	i	i	-7	i
N#C/C(=C(/O)CSc1nnc(Cc2cccs2)n1C1CCCCC1)c1nc2ccccc2[nH]1	-0.11	i	i	i	-3	i
COc1cc(CNCCCN2CCOCC2)cc(Br)c1OCc1ccc(Cl)cc1	-8.2*	i	i	i	-21	i
COc1ccc2c(c1)-c1nc(/N=C/c3ccc(O)cc3)sc1CC2	nt	nt	nt	nt	nt	i
N#Cc1nc(Cc2ccccc2)oc1N1CCN(c2ccccc2)CC1	-0.23	i	i	-7*	-12	i
